SMILES strings stand for the structures. The source made the active and inactive calls.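 Rule for the calls, unless noted: active = Her2 level under about 52% in both replicate screens, with viability over 70% of control (limit read from the data); inconclusive = Her2 under the limit in one screen only, or viability under 70%; inactive = Her2 level above the set limit.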

Assay [1] is described as follows: Her2 expression decrease, cell viability multiplex – SKBR3 breast tumor cells, AlphaScreen, ATP viability, primary screen (AID 461).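 For Her2 level: lower value means less Her2 protein in the cells.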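 For viability: percent of carrier control wells set as 100% viability.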 Particulars: SKBR3 Her2 protein level, 18-24 h, measured here: SKBR3 viability, ATP luminescence, at 10 µM. On the technique in general: Bead proximity is the source of the signal in Alpha formats.
Assay [2] deals with Receptor tyrosine-protein kinase erbB-2 (Homo sapiens) (UniProt P04626). The description is as above. The following applies: 18-24 h, at 10 µM, stronger effect = lower value.
Assay [3] is described as follows: reduced viability of SK-BR-3 breast cancer cells – cell-based, 24 h, human, pilot screen (AID 572;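 active = viability at or below 10% of carrier control in both of two separate runs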;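 note: compound exposure lasted between 18 and 24 h rather than exactly 24 h; 100% = carrier-treated control wells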). The following applies: SK-BR-3 viability, CellTiter-Glo luminescence, at 10 µM, stronger effect = lower value.
The nature of assay [4]: HUVEC growth inhibition – cell-based, human, primary screen (AID 575;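 active = viability at or below 30% in both replicate assays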;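 note: 100% = median of untreated cell wells with 0.1% DMSO on each plate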). The following applies: HUVEC proliferation, CellTiter-Glo luminescence, 72 h; at 10 µM; stronger effect = lower value. In short, it runs like this:
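Test system: HUVEC primary cells. Quantity: 1250 endothelial cells in each well. Dosing: single-point 10 µM, DMSO 0.1% final. Incubation: 72 h treatment at 37 °C. Measured by: CTG luminescence. Control set: DMSO cell controls and MePR drug controls. Plate: collagen-coated 384-well format.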
Background: Cellular ATP, detected with luciferase, serves as a proxy for viable cell number.

A short description of assay [5]: H69AR cell proliferation blockers – human, duplicate replicates, primary screen (AID 580;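 active = viability at or under a set limit in both replicates, limit being median viability minus 3 SD, cut at about 48% in these data, passing the limit was not always enough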;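 note: 100% = mean luminescence of untreated wells and 0% = no signal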). The following applies: H69AR lung tumor cells viability, ATP luminescence, 72 h; at 10 µM; stronger effect = lower value.
The nature of assay [6]: MRP1 drug-resistance reversers in H69AR cells – cell-based, doxorubicin co-treatment, pilot screen (AID 601;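 active = viability loss from added drug above about 55%, and viability with drug at most 40%, in both replicates, limit read from the data, passing the limit was not always enough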). Particulars: CellTiter-Glo, 72 h, at 10 µM; for differential viability (reversal): stronger effect = higher value.
Assay [7] in a line: yeast transport mutant growth inhibition pilot in 384-well plates, post-Golgi transport modulator project (AID 636; in the data active = inhibition above about 31%). Particulars: absorbance 615 nm, about 18 h, stronger effect = higher value.
Assay [8] can be described thus: growth suppression of yeast trafficking mutant, preliminary HTS, modulators of trafficking downstream of Golgi apparatus project, 1536-format plate, OD 615 nm (AID 637; in the data active = inhibition above about 30%). Particulars: yeast transport mutant growth, absorbance 615 nm, 18 h; stronger effect = higher value.
[9] abbreviates: H69AR cells + 2 uM doxorubicin, measured here: viability with 2 uM doxorubicin, stronger effect = lower value.
Where [10] appears, read: H69AR cells, compound alone cytotoxicity.

Chain of Receptor tyrosine-protein kinase erbB-2 (Homo sapiens) (P04626 whole entry, looked up): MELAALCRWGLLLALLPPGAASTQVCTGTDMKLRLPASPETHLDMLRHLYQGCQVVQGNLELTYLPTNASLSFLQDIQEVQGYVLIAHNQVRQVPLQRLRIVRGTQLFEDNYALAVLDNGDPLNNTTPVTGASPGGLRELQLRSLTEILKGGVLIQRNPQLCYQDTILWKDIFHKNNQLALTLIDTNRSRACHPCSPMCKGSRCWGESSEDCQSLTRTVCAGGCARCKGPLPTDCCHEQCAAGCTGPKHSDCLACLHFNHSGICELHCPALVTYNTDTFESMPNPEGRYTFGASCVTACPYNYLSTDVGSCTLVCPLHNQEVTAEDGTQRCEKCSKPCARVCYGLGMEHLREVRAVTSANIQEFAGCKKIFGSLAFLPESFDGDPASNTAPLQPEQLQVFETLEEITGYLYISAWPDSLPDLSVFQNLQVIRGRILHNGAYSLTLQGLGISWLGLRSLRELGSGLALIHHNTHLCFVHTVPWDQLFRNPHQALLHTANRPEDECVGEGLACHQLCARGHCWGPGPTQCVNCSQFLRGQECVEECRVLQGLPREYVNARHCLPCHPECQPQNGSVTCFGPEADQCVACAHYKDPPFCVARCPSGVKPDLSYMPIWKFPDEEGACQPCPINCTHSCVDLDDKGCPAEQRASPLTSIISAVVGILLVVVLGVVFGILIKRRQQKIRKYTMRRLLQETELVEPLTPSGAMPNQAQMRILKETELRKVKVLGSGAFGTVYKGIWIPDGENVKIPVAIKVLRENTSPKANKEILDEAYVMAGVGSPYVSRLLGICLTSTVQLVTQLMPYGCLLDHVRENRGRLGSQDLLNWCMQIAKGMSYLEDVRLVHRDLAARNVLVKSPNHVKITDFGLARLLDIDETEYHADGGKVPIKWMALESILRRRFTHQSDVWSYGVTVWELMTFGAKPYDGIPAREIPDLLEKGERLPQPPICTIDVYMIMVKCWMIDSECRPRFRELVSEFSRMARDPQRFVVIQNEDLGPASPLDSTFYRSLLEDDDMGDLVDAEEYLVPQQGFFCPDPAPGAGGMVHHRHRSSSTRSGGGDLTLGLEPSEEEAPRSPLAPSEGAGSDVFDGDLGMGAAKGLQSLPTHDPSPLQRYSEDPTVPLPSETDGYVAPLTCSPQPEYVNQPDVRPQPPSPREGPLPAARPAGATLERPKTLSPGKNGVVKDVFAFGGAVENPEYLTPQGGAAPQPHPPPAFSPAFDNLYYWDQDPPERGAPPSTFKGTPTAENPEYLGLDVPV

As to `O=C(O)c1cc(=O)cc(C(=O)O)[nH]1`, the viability (as a rule, a read-out of living cells in per cent, often relative to untreated cells) is 80.5% in assay [1]; 80.5% (inactive) in assay [3]; 102% (inactive) in assay [4]; 105% (inactive) in assay [5]; 92.7% in assay [6] (setting [9]); 105% in assay [6] (setting [10]). Moreover, the Her2 level in assay [2] was 91.5% (inactive). For the same compound, the differential viability (reversal) in assay [6] (H69AR cells + 2 uM doxorubicin) is 12.5% (inactive). Besides, the inhibition (commonly the change of the read-out against control, counted positive when it falls) in assay [7] is 0% (inactive); in assay [8] it was 22.9% (inactive).

With `COc1ccccc1OCC(=O)Nc1ccc(S(=O)(=O)Nc2nc(C)cc(C)n2)cc1`, the viability was 90.5% in assay [1]; 90.5% (inactive) in assay [3]; 98.7% (inactive) in assay [4]; 96.3% (inactive) in assay [5]; 88.5% in assay [6] (setting [9]); 96.3% in assay [6] (setting [10]). Moreover, the Her2 level in assay [2] was 184% (inactive). For the same compound, in assay [6] (H69AR cells + 2 uM doxorubicin), the differential viability (reversal) is 7.8% (inactive). Also, the inhibition in assay [7] was -3.59% (inactive); in assay [8], -5.5% (inactive).

As to `Cn1cnc2c(N3CCCCC3)nccc21`, the viability in assay [1] was 116%; in assay [3] it was 116% (inactive); in assay [4], 87.3% (inactive); in assay [5] it was 90.5% (inactive); in assay [6] (setting [9]), 95.7%; in assay [6] (setting [10]) it was 90.5%. Also, the Her2 level in assay [2] is 104% (inactive). Further, in assay [6] (H69AR cells + 2 uM doxorubicin), the differential viability (reversal) is -5.21% (inactive). Moreover, the inhibition in assay [7] was -4.16% (inactive); in assay [8] it was -1.64% (inactive).

For the compound `O=C1Nc2ccccc2OC1CC(=O)N1CCCC1` (stereo not given), the viability in assay [1] is 88.5%; in assay [3], 88.5% (inactive); in assay [4] it was 94.7% (inactive); in assay [5], 102% (inactive); in assay [6] (setting [9]), 90.5%; in assay [6] (setting [10]), 102%. The Her2 level in assay [2] was 91.5% (inactive). Moreover, in assay [6] (H69AR cells + 2 uM doxorubicin), the differential viability (reversal) is 11.9% (inactive). For the same compound, the inhibition is -2.53% (inactive) in assay [7] and 0.66% (inactive) in assay [8].

In the case of `Cc1c(NC(=O)C2(c3ccccc3)CCOCC2)c(=O)n(-c2ccccc2)n1C`, the viability is 92.5% in assay [1]; 92.5% (inactive) in assay [3]; 113% (inactive) in assay [4]; 93.6% (inactive) in assay [5]; 97.3% in assay [6] (setting [9]); 93.6% in assay [6] (setting [10]). The Her2 level in assay [2] is 92% (inactive). For the same compound, the differential viability (reversal) in assay [6] (H69AR cells + 2 uM doxorubicin) is -3.73% (inactive). Further, the inhibition was -3.07% (inactive) in assay [7] and -4.76% (inactive) in assay [8].

For `Cc1ccc(NC(=O)C2CCCN(S(=O)(=O)c3cnc[nH]3)C2)cc1C` (stereo not given), the viability is 95% in assay [1]; 95% (inactive) in assay [3]; 102% (inactive) in assay [4]; 100% (inactive) in assay [5]; 94.6% in assay [6] (setting [9]); 100% in assay [6] (setting [10]). In assay [2], the Her2 level was 110% (inactive). In assay [6] (H69AR cells + 2 uM doxorubicin), the differential viability (reversal) is 5.56% (inactive). The figures for the inhibition in assay [7] and in assay [8] were -5.6% (inactive) and -2.3% (inactive), respectively.

With `CSc1nnc(-c2ccc(NC(=O)CCc3ccccc3)cc2)n1C`, the viability in assay [1] is 91.5%; in assay [3], 91.5% (inactive); in assay [4], 111% (inactive); in assay [5] it was 87% (inactive); in assay [6] (setting [9]), 89.5%; in assay [6] (setting [10]) it was 87%. The Her2 level in assay [2] is 82.5% (inactive). Besides, the differential viability (reversal) in assay [6] (H69AR cells + 2 uM doxorubicin) was -2.53% (inactive). The inhibition in assay [7] is -4.59% (inactive); in assay [8], 3.11% (inactive).

On to `CCOC(=O)C(NCc1ccccc1OC)(NC(C)=O)C(F)(F)F` (stereo not given), for which the viability in assay [1] was 116%; in assay [3], 116% (inactive); in assay [4], 98.8% (inactive); in assay [5], 91.8% (inactive); in assay [6] (setting [9]) it was 90.1%; in assay [6] (setting [10]), 91.8%. In addition, the Her2 level in assay [2] is 91% (inactive). The differential viability (reversal) in assay [6] (H69AR cells + 2 uM doxorubicin) is 1.75% (inactive). Besides, the inhibition is -2.6% (inactive) in assay [7] and -0.63% (inactive) in assay [8].

As to `COc1ccccc1C(=O)Nc1ccc(N2CCN(S(C)(=O)=O)CC2)cc1`, the viability in assay [1] was 99.5%; in assay [3], 99.5% (inactive); in assay [4], 144% (inactive); in assay [5] it was 97.2% (inactive); in assay [6] (setting [9]), 84.5%; in assay [6] (setting [10]), 97.2%. Besides, the Her2 level in assay [2] was 106% (inactive). In addition, the differential viability (reversal) in assay [6] (H69AR cells + 2 uM doxorubicin) was 12.7% (inactive). Also, the values for the inhibition in assay [7] and in assay [8] were -1.89% (inactive) and -4% (inactive), respectively.

For the compound `CCC(C(=O)OCC(=O)Nc1c(C)n(C)n(-c2ccccc2)c1=O)c1ccccc1` (stereo not given), the viability was 109% in assay [1]; 109% (inactive) in assay [3]; 117% (inactive) in assay [4]; 87.7% (inactive) in assay [5]; 81.1% in assay [6] (setting [9]); 87.7% in assay [6] (setting [10]). In assay [2], the Her2 level was 83% (inactive). Further, in assay [6] (H69AR cells + 2 uM doxorubicin), the differential viability (reversal) is 6.61% (inactive). Besides, the inhibition in assay [7] is -4.66% (inactive); in assay [8], -4.76% (inactive).

As for `Nc1nc(CN2CCN(Cc3ccc4c(c3)OCO4)CC2)nc(Nc2ccccc2)n1`, the viability in assay [1] is 102%; in assay [3], 102% (inactive); in assay [4], 114% (inactive); in assay [5], 97.4% (inactive); in assay [6] (setting [9]) it was 84.4%; in assay [6] (setting [10]), 97.4%. Further, the Her2 level in assay [2] is 92.5% (inactive). For the same compound, the differential viability (reversal) in assay [6] (H69AR cells + 2 uM doxorubicin) was 13% (inactive). Moreover, the inhibition is -2.76% (inactive) in assay [7] and 5.48% (inactive) in assay [8].

Take `O=C(NC1=NCCS1)NC12CC3CC(CC(C3)C1)C2`: the viability in assay [1] was 111%; in assay [3], 111% (inactive); in assay [4], 98.4% (inactive); in assay [5], 93% (inactive); in assay [6] (setting [9]), 88.7%; in assay [6] (setting [10]), 93%. Moreover, the Her2 level in assay [2] is 106% (inactive). For the same compound, in assay [6] (H69AR cells + 2 uM doxorubicin), the differential viability (reversal) is 4.27% (inactive). In addition, the inhibition was -4.53% (inactive) in assay [7] and 5.08% (inactive) in assay [8].

For the compound `CCC(C)n1[nH]c(=O)c2c(C)cc(C)nc21` (stereo not given), the viability was 97.5% in assay [1]; 97.5% (inactive) in assay [3]; 95.8% (inactive) in assay [4]; 98.8% (inactive) in assay [5]; 88.9% in assay [6] (setting [9]); 98.8% in assay [6] (setting [10]). The Her2 level in assay [2] was 91.5% (inactive). Also, in assay [6] (H69AR cells + 2 uM doxorubicin), the differential viability (reversal) is 9.86% (inactive). The inhibition in assay [7] was -5.26% (inactive); in assay [8], -1.64% (inactive).

For the compound `COc1ccc(CC(=O)NC2CCN(CC(=O)Nc3ccc4c(c3)OCCO4)CC2)cc1OC`, the viability in assay [1] was 97.5%; in assay [3] it was 97.5% (inactive); in assay [4] it was 88.2% (inactive); in assay [5] it was 106% (inactive); in assay [6] (setting [9]), 89.1%; in assay [6] (setting [10]) it was 106%. For the same compound, the Her2 level in assay [2] is 132% (inactive). The differential viability (reversal) in assay [6] (H69AR cells + 2 uM doxorubicin) is 17% (inactive). Further, the inhibition in assay [7] is -2.37% (inactive); in assay [8], -5.33% (inactive).

`O=C1C2CCCN2C(c2ccc(Cl)cc2)N1c1nccs1` (stereo not given): the viability was 99% in assay [1]; 99% (inactive) in assay [3]; 86.5% (inactive) in assay [4]; 97.4% (inactive) in assay [5]; 90.2% in assay [6] (setting [9]); 97.4% in assay [6] (setting [10]). Further, the Her2 level in assay [2] was 77% (inactive). In assay [6] (H69AR cells + 2 uM doxorubicin), the differential viability (reversal) is 7.26% (inactive). Moreover, the inhibition in assay [7] is -2.24% (inactive); in assay [8] it was -1.94% (inactive).

Consider `COc1ccccc1CN1CCCC(C(=O)N(C)Cc2ccccc2)C1` (stereo not given), for which the viability in assay [1] was 70%; in assay [3], 70% (inactive); in assay [4], 99.1% (inactive); in assay [5], 81.1% (inactive); in assay [6] (setting [9]) it was 77.4%; in assay [6] (setting [10]) it was 81.1%. In addition, the Her2 level in assay [2] was 116% (inactive). Moreover, in assay [6] (H69AR cells + 2 uM doxorubicin), the differential viability (reversal) is 3.71% (inactive). Also, the inhibition in assay [7] is -0.77% (inactive); in assay [8], 5% (inactive).

The values are drawn from PubChem BioAssay.
